# High-throughput results (PubChem BioAssay)
# CHRM5 agonist = human M5 muscarinic receptor agonists, primary screen, CHO-K1 cells, Fluo-8 calcium fluorescence | Muscarinic acetylcholine receptor M5 (Homo sapiens), P08912 | CHO-K1 hM5 cells; 0% DMSO wells, 100% maximal acetylcholine response | activation, % at 3 µM | hit rate 0.19% among 360,000;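 active means activation above the run's mean over test compounds plus 3 SD, cut at about 23% in these data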;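 further: signal is peak over basal fluorescence ratio across the kinetic read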
# M5 PAM = human M5 muscarinic receptor positive allosteric modulators, primary screen, CHO-K1 cells, Fluo-8 calcium fluorescence; Muscarinic acetylcholine receptor M5 (Homo sapiens), P08912; CHO-K1 hM5, ACh EC20 PAM; 0% = ACh EC20, 100% = ACh EC100; activation, % at 3 µM; hit rate 0.3% among 360,000; AID 624038, 2012;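 active means activation above the run cutoff, the mean activation of all test compounds plus 3 SD, cut at about 18% in these data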
#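 System – CHO-K1 hM5 cells · Compound – 3 µM, single dose · Incubation – compound preincubation 140 s before EC20 acetylcholine addition · Technique – Fluo-8 calcium fluorescence · Measure – Max/basal fluorescence ratio as % of EC20–EC100 ACh window · Benchmarks – low control EC20 acetylcholine (0%), high control EC100 acetylcholine (100%) · Replication – singlicate, one well per test compound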
# M4 ag = human M4 muscarinic receptor agonists, primary screen, CHO-K1 cells, Fluo-8 calcium fluorescence; Muscarinic acetylcholine receptor M4 (Homo sapiens), P08173; CHO-K1 hM4/Gqi5; vehicle 0%, full acetylcholine response 100%; activation, % at 3 µM; hit rate 0.14% among 360,000;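 active means activation above the run mean over all test wells plus 3 SD, cut at about 32% in these data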;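 further: peak over basal fluorescence ratio per well then scaled between controls; 0% = DMSO wells and 100% = acetylcholine at EC100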
# Target sequence (P08173 whole entry, looked up): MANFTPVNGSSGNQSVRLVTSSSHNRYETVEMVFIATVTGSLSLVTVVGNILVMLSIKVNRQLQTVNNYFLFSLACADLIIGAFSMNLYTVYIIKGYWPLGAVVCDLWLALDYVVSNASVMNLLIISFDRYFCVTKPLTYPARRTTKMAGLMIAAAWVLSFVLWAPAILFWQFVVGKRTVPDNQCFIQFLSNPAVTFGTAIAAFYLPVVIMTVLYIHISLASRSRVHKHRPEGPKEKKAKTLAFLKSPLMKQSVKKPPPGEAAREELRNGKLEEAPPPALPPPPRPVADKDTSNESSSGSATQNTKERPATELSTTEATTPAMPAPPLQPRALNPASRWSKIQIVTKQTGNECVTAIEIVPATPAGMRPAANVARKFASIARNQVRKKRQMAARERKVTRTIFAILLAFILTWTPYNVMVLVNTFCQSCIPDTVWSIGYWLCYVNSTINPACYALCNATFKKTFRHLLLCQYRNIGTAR
# M5 antag = human M5 muscarinic receptor antagonists, primary screen, CHO cells, Fluo-8 calcium fluorescence. Muscarinic acetylcholine receptor M5 (Homo sapiens), P08912. CHO-hM5 cells, ACh EC80. inhibition, % at 3 µM. hit rate 0.59% among 360,000;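 active means inhibition above a per-plate cutoff, the mean of that plate's test compounds plus 3 SD, cut at about 27% in these data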;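 further: 0% = acetylcholine EC80 with DMSO and 100% = DMSO without agonist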
# CHRM4 PAM = human M4 muscarinic receptor positive allosteric modulators, primary screen, CHO-K1 cells, Fluo-8 calcium fluorescence | hit rate 0.4% among 360,000 | activation, % at 3 µM | CHO-K1 hM4/Gqi5, ACh EC20; 0% = ACh EC20, 100% = maximal ACh | AID 624126, 2012;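 active means activation above its plate's cutoff, the mean activation of sample wells plus 3 SD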
# CHRM4 antagonist = human M4 muscarinic receptor antagonists, primary screen, CHO cells, Fluo-8 calcium fluorescence | Muscarinic acetylcholine receptor M4 (Homo sapiens), P08173 | CHO-hM4 cells, ACh EC80 | inhibition, % at 3 µM | hit rate 0.73% among 360,000 | AID 624125, 2012;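 active means inhibition above its plate's cutoff, the mean inhibition of sample wells plus 3 SD, cut at about 27% in these data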;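 further: 0% = acetylcholine EC80 with DMSO and 100% = DMSO without agonist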
# * hit, by the source's call. A selection: hits, their analogues and other compounds. The true share with any hit is near 1.8%.
SMILES,CHRM5 agonist,M5 PAM,M4 ag,M5 antag,CHRM4 PAM,CHRM4 antagonist
COc1ccccc1NC(=O)c1cc2c(cc1Cl)N1CCCCCC1=NS2(=O)=O,1,13,1,-12,0,-12
COc1ccc(NC(=O)Nc2ccc3c(c2)C(=O)N([C@H](C)CO)C[C@H](C)[C@@H](CN(C)S(C)(=O)=O)O3)cc1,3,2,1,1,11,-8
COc1ccc(C)cc1Nc1n[n+](-c2ccccc2)c(-c2c(OC)ccc3ccccc23)s1,-2,-31,21,27*,-6,17
CCNC(=O)C1(C)CCN1CCC(=O)c1ccc(Br)cc1 (stereo not given),1,2,2,4,1,-4
CCOC(=O)c1sc(=S)n(-c2ccccc2)c1SC,-7,-11,-2,2,-18,14
COC(=O)c1cc(S(=O)(=O)N2CCOCC2)ccc1Sc1ccccc1N,1,6,2,-8,22*,-1
CCc1ccc(N2CC(C(=O)NCC(C)(C)N3CCOCC3)CC2=O)cc1 (stereo not given),-1,-2,2,11,6,2
COc1cc(CCCN2C(N)=NC[C@H]2Cc2ccc(O)cc2)cc(OC)c1OC,-2,18*,0,-7,14,-9
CN(CCc1ccccn1)C(=O)CCNC(=O)Cn1cnc2ccccc2c1=O,2,1,2,6,19*,-13
COc1ccc(-c2n(CC(=O)OC3CC(C)CCC3C(C)C)c3ccccc3[n+]2C)cc1 (stereo not given),-7,-18,4,40*,-15,22
O=C(c1ccc([N+](=O)[O-])cc1)N1CCN(c2ncc(Br)cn2)CC1,-2,-2,6,3,1,4
CC1(C)Cc2c(cnn2-c2ccccc2)C(=O)/C1=N\NC(=O)c1ccncc1,3,1,1,-5,18*,2
CC1CCN(C(=O)COC(=O)c2ccc3ccccc3n2)CC1,1,-5,0,-4,-2,4
COC(=O)c1cccc(N2C(=O)C[C@](Sc3ccc(C)cc3)(C(=O)OC)[C@H]2c2ccccc2)c1,-1,-16,16,5,-12,27*
O=c1[nH]c(C2CCN(S(=O)(=O)c3ccccc3F)CC2)nc2c1nnn2Cc1ccc2c(c1)OCCO2,0,13,1,-16,6,-14
COc1cc(F)ccc1S(=O)(=O)N1CCN(C23CC4CC(CC(C4)C2)C3)CC1,-7,-5,2,3,-20,14
CCN1CCN(c2c(/C=C3\SC(=S)N(Cc4ccco4)C3=O)c(C)c(C#N)c(=O)n2C)CC1,57*,-20,21,15,-32,7
CCOC(=O)c1cn[nH]c1NC(=S)Nc1ccc(Cl)cc1,-1,-14,8,-1,-8,2
CCN1CCN(Cc2ccc(NC(=O)Nc3ccccc3)cc2)CC1,-2,-4,1,-3,1,-12
S=c1[nH]nc(CN2CCCCC2)n1-c1ccc(Cl)cc1,2,-12,15,10,-7,2
CCN(CC)CCN(Cc1cc2cc(C)ccc2[nH]c1=O)C(=S)Nc1ccccc1,52*,-16,1,46*,-6,5
Cc1nc2cc(NCc3cc([N+](=O)[O-])ccc3O)ccc2n1Cc1ccccc1,-1,-3,2,7,-2,6
O=C(COc1ccc(Nc2ccccc2)cc1)Nc1ccncc1,7,-20,16,17,-9,6
Cc1ccc(C)c(-n2c(=O)c(C#N)cc3c(=O)n4ccccc4nc32)c1,2,28*,1,2,6,-2
Oc1ccc(Cl)cc1C1=NNC(c2cccs2)C1 (stereo not given),-1,-2,0,6,-5,3
